One data set relates to monocytes. To be noted: cited from earlier work.
A further data set has as its system cIAP1. As to conditions: cited from earlier work.
For a further data set, the system named is L929 cells. Kind of data set: hypoxia-induced cell death, L929. The data set is classed as cell-based. As to conditions: 1% O2; Nec-1s 25 μM; propidium iodide uptake; n = 3. An outline of the steps:
(§1)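 HT-29 and L929 cells were held at 1% O2 with or without 25 μM Nec-1s; L929 were kept in DMEM with 10% FBS and 1% penicillin/streptomycin. Cell death was measured by propidium iodide uptake, counting PI-positive and total cells under an inverted fluorescence microscope. Values are mean ± s.d., n = 3 biological samples.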

Data set [1] concerns HT-29 cells. Put plainly: hypoxia-induced cell death, HT-29. Type of data set: cell-based. To be noted: 1% O2; Nec-1s 25 μM; propidium iodide uptake; n = 3. The gist of the method: as §1
For the next data set, the system named is Jurkat cells. Kind of data set: hypoxia-induced cell death, Jurkat. The data set is classed as cell-based. As to conditions: 1% O2, 48 h; propidium iodide uptake; n = 3. The gist of the method: (§2)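 Jurkat, THP-1 and primary fibroblasts were exposed to 1% O2 for 48 h. Cell death was measured by propidium iodide uptake, counting PI-positive and total cells under an inverted fluorescence microscope. Values are mean ± s.d., n = 3 biological samples, compared by unpaired two-tailed t-test.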

The next data set relates to THP-1 cells. Put plainly: hypoxia-induced cell death, THP-1. Type of data set: cell-based. To be noted: 1% O2, 48 h; propidium iodide uptake; n = 3. An outline of the steps:
as §2

In data set [2] the test system is human skin fibroblast cells. Put plainly: hypoxia-induced cell death, human skin fibroblasts. As to conditions: 1% O2, 48 h; primary fibroblasts; propidium iodide uptake; n = 3. Type of data set: cell-based. The gist of the method: as §2
Another data set deals with Vhl knockout MEFs. Put plainly: hypoxia-induced necroptosis in Vhl-deleted MEFs. The data set is classed as cell-based, mouse. To be noted: 1% O2; Nec-1s printed as 25 M; propidium iodide uptake; n = 3.
Data set [3] relates to human RIPK1 and RIPK1-P195A mutant. Kind of data set: p-RIPK1-S166 in 293T cells overexpressing WT or P195A RIPK1. Type of data set: cell-based. To be noted: overexpressed RIPK1, 10 μM Nec-1s, n = 3.
The test system of the next data set is primary Ripk1 P196A MEFs. Kind of data set: TSZ or TNFα/SM-164-induced cell death and p-RIPK1-S166 in Ripk1 P196A MEFs. Type of data set: cell-based, mouse. As to conditions: Nec-1s 20 μM, n = 3.
Another data set has as its system Egln1−/− MEFs. Kind of data set: TSZ- or TNFα/5z7-induced cell death, Egln1−/− MEFs. The data set is classed as cell-based, mouse. To be noted: induced by TSZ or by TNFα + 5z7 (200 nM); n = 3. An outline of the steps:
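Knockout MEFs were given TNFα 10 ng/mL + SM164 50 nM + zVAD.fmk 20 μM, or TNFα 10 ng/mL + 5z7 200 nM, each ± RIPK1-inhibitor test compound. TSZ death was read by PI uptake: PI-positive and total cells counted by fluorescence microscopy. TNFα/5z7 viability was read by ATP-Glo luminescence, background-subtracted, as % of untreated wells. n = 3 biological samples, mean ± s.d., two-way ANOVA.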

The next data set deals with 786-O cells. Kind of data set: TNFα/5z7/SM-164-induced RDA in 786-O cells. As to conditions: Nec-1s 10 μM; TNFα 10 ng/mL; SM-164 50 nM; 5z7 500 nM; n = 3. Type of data set: cell-based. The gist of the method:
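VHL-deficient 786-O cells were treated with TNFα, 5z7 and SM-164, with or without Nec-1s, for different times. Viability was read by ATP-Glo luminescence, expressed as a percentage of untreated wells after subtracting the blank-well background.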

The subject of the next data set is Ripk1 P196A/P196A mice. Put plainly: Nec-1s in Ripk1 P196A/P196A mice. The data set is classed as in vivo, mouse. To be noted: Nec-1s in drinking water, 7 d; n = 5-6.
A further data set relates to Vhl LKO mice (liver). Put plainly: Nec-1s in Vhl LKO mice. The data set is classed as in vivo, mouse. To be noted: Nec-1s in drinking water, 7 days; n = 6.
Data set [4] has as its system HT-29 cells. Put plainly: RIPK1 activation and necroptosis by FG-4592, HT-29 cells. Type of data set: cell-based.
The subject of data set [5] is RIPK1, RIPK3 and MLKL activation. Put plainly: RIPK1, RIPK3 and MLKL activation by EGLN inhibitors. Type of data set: cell-based, mouse. To be noted: MEFs; for hallmarks of RIPK1, RIPK3 and MLKL activation, inhibitor alone: immunoblotting; for concentration needed to activate RIPK1 and necroptosis: concentration series.
For data set [6], the system named is pVHL interaction with RIPK1. Put plainly: pVHL-RIPK1 interaction in cells. Type of data set: cell-based. To be noted: DFO 200 μM; co-immunoprecipitation. An outline of the steps:
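RIPK1⁻/⁻ HT-29 cells were infected with expression vectors and treated with DFO 200 μM. Immunocomplexes were washed three times (20 mM Tris pH 8.0, 100 mM NaCl, 1 mM EDTA, 0.5% NP-40), resolved by SDS-PAGE and immunoblotted.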

Data set [7] relates to RIPK1 proline hydroxylation (EGLN). Kind of data set: RIPK1 proline hydroxylation in cells, pan-hydroxylation antibody. The data set is classed as cell-based, murine. As to conditions: MEFs with Flag-mRIPK1; CoCl2 400 μM, 16 h. An outline of the steps:
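MEFs were transduced with a Flag-mouse RIPK1 expression vector for 24 h, then treated with CoCl2 (400 μM) for a further 16 h. Lysates were immunoprecipitated with anti-Flag and the complexes immunoblotted with an anti-pan-hydroxylation antibody. Three independent experiments were run.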

Data set [8] relates to MEFs. Kind of data set: cell death with EGLN inhibitor, MEFs. Type of data set: cell-based, mouse. The gist of the method:
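MEFs in DMEM/10% FBS/1% penicillin-streptomycin were treated with graded test compound concentrations. Cell death was measured by propidium iodide uptake, counting PI-positive versus total cells by fluorescence microscopy (mean ± s.d., n = 3 biological samples). p-RIPK1-S166 and p-MLKL-S345 were immunoblotted across the concentration series after 48 h, and at 400 μM over a time course.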

Another data set concerns Mlkl knockout cells. Kind of data set: FG-4592-induced cell death in WT and Mlkl knockout cells. The data set is classed as cell-based. To be noted: n = 3.
Data set [9] deals with Pro195 hydroxylation of RIPK1. Put plainly: RIPK1 Pro195/Pro196 hydroxylation in cells. The data set is classed as cell-based. To be noted: high doses only.
For data set [10], the system named is proline hydroxylation of RIPK1 at Pro196. Kind of data set: RIPK1 Pro196 hydroxylation in mouse liver in vivo. To be noted: WT mouse liver; i.p. 50 or 250 mg kg^−1 every 24 h for 2 d; n = 3.
The test system of data set [11] is MEFs. Kind of data set: TSZ-induced cell death with FG-4592, MEFs. The data set is classed as cell-based, mouse. To be noted: FG-4592 200 μM; TNFα 10 ng/mL, SM164 50 nM, zVAD.fmk 20 μM; n = 3. The gist of the method:
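MEFs were given TNFα 10 ng/mL, SM164 50 nM and zVAD.fmk 20 μM, with or without test compound at 200 μM. Cell death was read by propidium iodide uptake: PI-positive and total cells were counted under an inverted fluorescence microscope. n = 3 biological independent samples, mean ± s.d., two-way ANOVA.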

Data set [12] has as its system WT and Ripk1 P196A/P196A mice. Put plainly: FG-4592 in WT and Ripk1 P196A/P196A mice. Type of data set: in vivo. As to conditions: FG-4592 25 mg kg^−1 i.p., 7 days.
In a further data set the test system is WT mice (liver). Kind of data set: FG-4592 in vivo, WT mice: liver damage, RIPK1 activation, cell death, cytokines.
For the next data set, the system named is WT RIPK1. Kind of data set: in vitro kinase assay, WT RIPK1. Type of data set: biochemical, human. As to conditions: 100 μM ATP, 30 °C, 30 min, p-RIPK1-S166 immunoblot. Background: Immunoblotting shows a protein as a band on a membrane.
Another data set relates to mutant RIPK1-P195A. Kind of data set: in vitro kinase assay, RIPK1-P195A. To be noted: 100 μM ATP, 30 °C, 30 min, p-RIPK1-S166 immunoblot. The data set is classed as biochemical, human.
Another data set relates to EGLN1. Kind of data set: in vitro hydroxylation assay with recombinant EGLN1. Type of data set: biochemical. To be noted: 37 °C, 1 h, pH 7.5, 50 μM EGLN1, 100 μM substrate; mass spectrometry.

`COC(=O)CNC(=O)C(=O)OC` [dimethyloxalylglycine]: in the data set on monocytes, the “RIPK1 activation and caspase-independent cell death” value is “induce RIPK1 activation and caspase-independent cell death in monocytes”. Further, the cIAP1 expression result with cIAP1 is “caused a decrease in cellular inhibitor of apoptosis protein-1 (cIAP1) expression”.
On to `CN1C(=O)NC(Cc2c[nH]c3c(Cl)cccc23)C1=O` (centres unmarked) [Nec-1s, necrostatin-1s], for which the “hypoxia-induced cell death with Nec-1s” value (in the data set on L929 cells; in the data set on HT-29 cells [1]; with Jurkat cells; with THP-1 cells; in [2]) was “decreased” in each case. Besides, the “hypoxia-induced necroptosis in Vhl-deleted MEFs with Nec-1s” value in the data set on Vhl knockout MEFs is recorded as “could be decreased with the administration of Nec-1s”. In addition, in data set [3], the “inhibition of p-RIPK1-S166 (WT and P195A RIPK1)” value was “effectively inhibited”. Besides, in the data set with primary Ripk1 P196A MEFs, the “increased cell death and RIPK1 activation with Nec-1s” value is “both the increased cell death and RIPK1 activation were inhibited”. Moreover, the “cell death of Egln1−/− MEFs with Nec-1s” value in the data set with Egln1−/− MEFs was “blocked the cell death of Egln1^−/− MEFs induced by either TSZ or a combination of TNFα and 5z7”. In addition, the “RDA induced by TNFα, 5z7 and SM-164 with Nec-1s” value in the data set with 786-O cells is recorded as “could be blocked by Nec-1s”. For the same molecule, in the data set on Ripk1 P196A/P196A mice, the “cell death and inflammation in Ripk1 P196A/P196A mice with Nec-1s” value is “decreased cell death and inflammation in Ripk1^P196A/P196A mice”. For the same molecule, in the data set with Vhl LKO mice (liver), the “RIPK1 activation, cell death and inflammation in Vhl LKO mice” value is “blocked RIPK1 activation, cell death and inflammation in Vhl hepatocyte-specific knockout mice”.
Turning to `COc1nccnc1NS(=O)(=O)c1ccc(NC(=O)/C=C/c2ccc([N+](=O)[O-])s2)cc1` [necrosulfonamide], the “suppression of FG-4592-induced cell death” value in the data set with HT-29 cells [4] (10 μM necrosulfonamide, 48 h, n = 3) is on record as “can also suppress cell death induced by treatment with FG-4592 in HT-29 cells”.
As to `CC(=O)N(O)CCCCCNC(=O)CCC(=O)N(O)CCCCCNC(=O)CCC(=O)N(O)CCCCCN` [DFO, deferoxamine], in data set [5], the “hallmarks of RIPK1, RIPK3 and MLKL activation, inhibitor alone” value is “showed the hallmarks of RIPK1, RIPK3 and MLKL activation”; the “concentration needed to activate RIPK1 and necroptosis” value (shortened to “concentration needed”) was “Only high concentrations”. Moreover, the “pVHL interaction with RIPK1” value in [6] is on record as “markedly decreased pVHL interaction with RIPK1 in cells”.
For `[Cl][Co][Cl]` [CoCl2, cobalt chloride], in [5], the “hallmarks of RIPK1, RIPK3 and MLKL activation, inhibitor alone” value was “showed the hallmarks of RIPK1, RIPK3 and MLKL activation”; the “concentration needed” value is “Only high concentrations”. Also, in data set [7], the “RIPK1 proline hydroxylation (pan-hydroxylation antibody)” value was “could be blocked”.
In the case of `Cc1nc(C(=O)NCC(=O)O)c(O)c2ccc(Oc3ccccc3)cc12` [FG-4592], the “sensitization to hypoxia-induced cell death” value with MEFs [8] (1% O2 with or without 200 μM FG-4592, n = 3) is given as “could sensitize cell death induced by hypoxia”. Further, the “RIPK1 activation and necroptosis” value was “activated RIPK1 and induced necroptosis” in the data set with MEFs [8] (MEFs, relatively high concentration, up to 400 μM at indicated times, 48 h); “activated RIPK1 and induced necroptosis” with HT-29 cells [4] (relatively high concentration). Moreover, the “concentration needed” value in data set [5] is “Only high concentrations”. Moreover, in the data set with Mlkl knockout cells, the “effect of Mlkl deletion on FG-4592-induced cell death” value is listed as “deletion of Mlkl decreased cell death induced by FG-4592 treatment”. For the same molecule, the “RIPK1 hydroxylation, RIPK1 activity and cell death, dose dependence” value in data set [9] was “led to a decrease in the hydroxylation of RIPK1 and corresponding increases in RIPK1 activity and cell death”. Moreover, the “RIPK1 Pro196 hydroxylation in vivo” value in data set [10] was “can also reduce the proline hydroxylation of RIPK1 at Pro196 in vivo”. Moreover, the “sensitization to TSZ-induced cell death” value in the data set on MEFs [11] is listed as “could sensitize cells to cell death induced by TSZ treatment”. Besides, the “HIF pathway induction, RIPK1 activation and cell death” value in data set [12] was “can only induce the HIF pathway, without induction of RIPK1 activation and cell death”. The “liver damage, TUNEL^+ cells and p-RIPK1-S166 in liver” value with WT mice (liver) (FG-4592 250 mg kg^−1 i.p., every 24 h for 2 d) is “caused substantial liver damage, with a large number of TUNEL^+ cells and increased p-RIPK1-S166”. Further, the “RIPK1 activation or cell death in liver” value with WT mice (liver) (FG-4592 25 or 50 mg kg^−1 i.p., n = 5) was “did not induce RIPK1 activation or cell death”.
Regarding “recombinant pVHL: purified recombinant von Hippel–Lindau protein”, the “inhibition of RIPK1 kinase activity” value with WT RIPK1 is “could dramatically inhibit induction of the kinase activity of WT RIPK1”; with mutant RIPK1-P195A, “but not mutant RIPK1-P195A”.
On to “KNGGTLYYMAPEHLNDVNAKP [synthetic RIPK1 peptide]”, for which, in the data set on EGLN1, the “hydroxylation by recombinant EGLN1” value is “recombinant EGLN1 hydroxylated a synthetic RIPK1 peptide containing Pro195”.

(Values after publication PMC10617019 (Nature cell biology, 2023).)
